Screening data as filed in PubChem BioAssay.
T cell HTS – modulators of CD8 T cell-vesicle binding, primary screen, mouse 2C CD8+ T cells, flow cytometry; 2C CD8+ T cell-vesicle binding; hits give low values; response (vesicle binding), % at 7 µM; hit rate 0.068% among 330,000;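 active means response, share of CD8 T cells binding vesicles, and their 90th percentile fluorescence all below set limits, cut at about 80% in these data, passing the limit was not always enough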;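 further: values below 100% mean blocked vesicle binding to the CD8+ T cells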
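System: murine 2C transgenic CD8+ T lymphocytes; also added: QL9-loaded Drosophila micro-vesicles; times: binding 1.5 h at 37 °C; measured by: flow cytometry, PE anti-B7-1 (FL2) versus Alexa647 anti-CD8 (FL8), PFA-fixed; control set: Peptide-free naked vesicles (low) and QL9 vesicles with 0.7% DMSO vehicle (high)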
MEP2-GFP yeast – modulators of MEP2-GFP levels in yeast, primary screen, S. cerevisiae, multiplex flow cytometry, MLPCN library; S. cerevisiae MEP2-GFP strain, 3 h; 100% = DMSO control level; GFP response vs DMSO, % at 10 µM; hit rate 0.51% among 330,000; AID 2016, 2009;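 active means GFP response versus DMSO above a set limit, roughly screen mean plus 3 SD, cut at about 180% in these data; inconclusive means fewer than 70 cells counted for a yeast strain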;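 further: median GFP fluorescence of the barcode-gated MEP2-GFP cells per well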
RPL19A-GFP yeast – RPL19A-GFP expression modulators in yeast, primary screen, cell-based, S. cerevisiae, multiplex flow cytometry, MLPCN | S. cerevisiae RPL19A-GFP strain, 3 h; hits give low values | percent response vs DMSO, % at 10 µM | hit rate 0.3% among 330,000 | AID 2025, 2009;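 active means percent response vs DMSO below 50%; inconclusive means fewer than 70 events counted for the yeast strain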;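 further: median channel GFP fluorescence of the barcoded RPL19A-GFP strain; ratio of sample median GFP to plate DMSO average so 100% = DMSO; lower means less RPL19A-GFP as with rapamycin TOR inhibition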
AGP1 TOR yeast – modulators of AGP1-GFP expression in yeast TOR pathway, primary screen, cell-based, multiplex flow cytometry, S. cerevisiae, MLPCN library; 3 h; GFP as percent of DMSO wells; GFP response vs DMSO, % at 10 µM; hit rate 0.02% among 320,000; AID 2066, 2009;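 active means GFP response relative to DMSO above a set limit, near screen average plus 3 SD, cut at about 150% in these data; inconclusive means fewer than 70 cells counted for the yeast strain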;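 further: median GFP channel fluorescence of the gated AGP1 strain per well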
LAP4 TOR yeast – modulators of LAP4-GFP expression in yeast, primary screen, S. cerevisiae, multiplex flow cytometry, MLPCN library; 3 h; median GFP as percent of DMSO wells; GFP response vs DMSO, % at 10 µM; hit rate 0.34% among 320,000;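 active means GFP response vs DMSO above a set limit, about the screen mean plus 3 SD, cut at about 150% in these data; inconclusive means under 70 cell events counted for the yeast strain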
CIT2-GFP yeast – modulators of CIT2-GFP expression in yeast, primary screen, S. cerevisiae, GFP fusion, multiplex flow cytometry, MLPCN library; S. cerevisiae CIT2-GFP strain, 3 h; 100 means same as DMSO wells; GFP response vs DMSO, % at 10 µM; hit rate 0.065% among 320,000;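 active means GFP response relative to DMSO above a set limit, near the screen mean plus 3 SD, cut at about 150% in these data; inconclusive means Fewer than 70 cells measured for a yeast strain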;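 further: ratio of well median GFP fluorescence to mean of DMSO wells on the plate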
* = called active by the depositor; i = inactive; ? = inconclusive; · = no result shown; [ ] = remark or other dose. An excerpt weighted towards active compounds, which were near 0.96% of everything screened.

SMILES | T cell HTS | MEP2-GFP yeast | RPL19A-GFP yeast | AGP1 TOR yeast | LAP4 TOR yeast | CIT2-GFP yeast
Cc1cccc(-n2ncc(C(=O)NC3CCCC3)c2C2CCN(C(=O)OC(C)(C)C)CC2)c1 | 209.6 | 98.5 | 99.1 | 104.7 | 98.8 | 99.5
COC(C(=O)Nc1ccccc1C(=O)N1CCOCC1)c1ccccc1 (configuration not stated) | 0.0 | 105.9 | 98.0 | 102.3 | 93.1 | 99.0
COC(=O)c1ccc(OC(=O)CS(=O)c2ccccc2[N+](=O)[O-])cc1 (configuration not stated) | 203.1 | 191.0*[may fluoresce violet] | 69.2 | 21.1 | 220.1*[may fluoresce violet] | ?
O=C(COc1ccccc1[N+](=O)[O-])Nc1ccc(Br)cc1 | 424.7 | 605.4*[may fluoresce violet] | 55.9 | 20.8 | 88.5 | ?
CC(=O)c1ccc(N2CCN(C(=O)C3CCCN(S(=O)(=O)c4c(C)[nH]c(=O)[nH]c4=O)C3)CC2)cc1 (configuration not stated) | 222.2 | 90.7 | 95.4 | 98.5 | 91.9 | 94.7
CC1CN(c2nc(-c3ccc(Br)cc3)nnc2-c2ccccc2)CC(C)N1 (configuration not stated) | 355.5 | 495.8*[may fluoresce violet] | 29.0*[may fluoresce violet] | · | 112.6 | ?
COc1ccccc1NC(=O)Cn1nnc(-c2ccccc2NC(=O)c2ccco2)n1 | 293.5 | 195.0* | 96.5 | 103.4 | 85.8 | 100.1
COc1ccc(NC(=O)CSc2n[nH]c(-c3ccccn3)n2)cc1 | 234.5 | 313.6*[may fluoresce violet] | 37.0*[may fluoresce violet] | ? | 88.5 | ?
N=c1oc2cc(O)ccc2cc1C(=O)Nc1ccc(F)cc1 | 150.2 | 835.9*[may fluoresce violet] | 41.0*[may fluoresce violet] | 19.4 | 71.8 | ?
O=C(O)c1cc(NC(=O)c2cccc(N3C(=O)c4ccccc4C3=O)c2)cc(C(=O)O)c1 | 193.1 | 104.9 | 108.2 | 95.7 | 73.8 | 92.8
O=C(O)CCC(NC(=O)c1cncc(O)c1)C(=O)O (configuration not stated) | 487.0 | 99.1 | 101.9 | 98.5 | 105.1 | 101.6
COc1ccc(-c2[nH]ncc2N=Nc2cc(C)cc(C)c2)cc1 | 729.3 | 98.1 | 97.9 | 94.9 | 94.3 | 86.7
COC(=O)c1ccc(/C=C(\C#N)c2nc3ccccc3s2)cc1 | 263.5 | 100.7 | 93.9 | 89.6 | 99.8 | 99.3
COc1ccc(C(CNC(=O)c2cccc(NC(=O)c3cccs3)c2)N2CCCC2)cc1 (configuration not stated) | 94.7 | 97.4 | 94.9 | 99.5 | 98.0 | 85.2
CCSC1(SCC)N=C(N)C2(C#N)C(c3ccccc3)NC3=C(CCC3)C12C#N (configuration not stated) | 251.2 | 277.4*[may fluoresce violet] | 42.1*[may fluoresce violet] | 19.9 | 96.6 | ?
Cc1cccc(NC(=O)COC(=O)C2C3CC4OC(=O)C2C4C3)c1C (configuration not stated) | i | 93.1 | 98.9 | 100.3 | 99.9 | 103.5
Cc1ccc([C@@H]2CC=C(C(=O)O)[C@H](c3ccc(Cl)cc3)N2S(=O)(=O)c2ccccc2C)cc1 | 100.2 | 84.7 | 89.8 | 77.1 | 80.7 | 86.0
Cc1ccc(NC(=O)CCc2nc3ccccc3c(=O)[nH]2)cc1S(=O)(=O)N1CCOCC1 | 405.1 | 111.6 | 102.5 | 103.2 | 99.8 | 109.5
CCn1c(CSc2nnc3ccccn23)nc2cc(C(=O)O)ccc21 | 176.9 | 91.6 | 101.0 | 92.7 | 94.2 | 84.5
CC(=O)c1ccc(N2CCN(S(=O)(=O)c3ccc4c(c3)CC(C)N4C(C)=O)CC2)cc1 (configuration not stated) | 413.6 | 120.8 | 37.5* | 17.1 | 85.6 | 86.0
Cc1onc(-c2ccccc2Cl)c1C(=O)Nc1cccc2cccnc12 | 161.0 | 355.3*[may fluoresce violet] | 15.9*[may fluoresce violet] | ? | 107.8 | ?
CC(=O)N[C@@H](CC(=O)N[C@H](CCC(=O)O)C(=O)O)C(=O)O | 617.9 | 528.1*[may fluoresce violet] | 47.3*[may fluoresce violet] | 15.8 | 100.3 | ?
O=C(Nc1nnc(-c2ccc3c(c2)CCCC3)o1)c1c(F)cccc1F | 456.9 | 83.2 | 89.9 | 95.7 | 95.6 | 87.9
O=C(Nc1cccc(Cl)c1Cl)C1CCCC1 | 420.6 | 93.9 | 100.9 | 97.3 | 98.7 | 100.6
CCc1ccc(-c2nc(CSCC(=O)N3CCN(c4ccccn4)CC3)c(C)o2)cc1 | 345.1 | 177.3*[may fluoresce violet] | 44.6*[may fluoresce violet] | 19.2 | 98.5 | ?
SMILES | T cell HTS | MEP2-GFP yeast | RPL19A-GFP yeast | AGP1 TOR yeast | LAP4 TOR yeast | CIT2-GFP yeast
COc1cccc(-c2nc(C(=O)NCCCN3CCOCC3)cc3c2[nH]c2ccccc23)c1 | 328.3 | 110.1 | 90.7 | 95.6 | 107.0 | 93.1
O=C(Nc1cccc(-c2ccc(N3CCCCC3)nn2)c1)C(F)(F)F | 325.2 | 550.7*[may fluoresce violet] | 50.2 | 21.8 | 100.9 | ?
Cc1cccc(C)c1NC(=O)C1(N(Cc2ccco2)C(=O)c2ccccn2)CCCC1 | 221.8 | 276.6*[may fluoresce violet] | 60.1 | · | 105.8 | ?
CSc1cccc(NC(=S)Nc2ccc(F)cc2)c1 | 468.6 | 575.8*[may fluoresce violet] | 55.9 | · | · | ·
CC(C)CC(=O)Nc1ccc(C(=O)CN2CCN(c3ccc(O)cc3)CC2)cc1 | 372.0 | 236.8*[may fluoresce violet] | 26.4*[may fluoresce violet] | ? | 57.5 | ?
O=C(COC(=O)Cc1cccs1)Nc1ccc(OC(F)(F)F)cc1 | 742.0 | 86.8 | 85.6 | 89.1 | 93.6 | 79.5
Nc1c(C(=O)Nc2ccccc2)c2nc3ccccc3nc2n1CCCN1CCOCC1 | 458.9 | 116.7 | 41.7*[may fluoresce violet] | ? | 78.3 | ?
CCC1=Nc2cc(C(=O)NCc3cccnc3)ccc2Sc2ccc(C)cc21 | 411.4 | 226.1*[may fluoresce violet] | 47.6*[may fluoresce violet] | 20.1 | 99.5 | ?
N#CCCn1cc(CNC2CCC(O)CC2)c2ccccc21 (configuration not stated) | 227.9 | 244.8*[may fluoresce violet] | 45.6*[may fluoresce violet] | ? | 59.7 | ?
COc1cccc(NC(=O)C(C#N)Cc2ccncc2)c1 (configuration not stated) | 566.6 | 94.0 | 103.8 | 113.7 | 97.8 | 99.8
COC(=O)C(Cc1ccc(O)cc1)NC(=O)c1ccc2c(c1)OCCO2 (configuration not stated) | 188.8 | 237.2*[may fluoresce violet] | 39.4*[may fluoresce violet] | ? | 67.4 | ?
O=C(Nc1ccc(OC(=O)c2cccnc2)cc1)c1cccnc1 | 369.9 | 102.9 | 98.3 | 96.3 | 103.2 | 92.8
O=C(Nc1cccc(OC(=O)c2cccnc2)c1)c1cccnc1 | 451.9 | 193.9*[may fluoresce violet] | 59.0 | 21.2 | 102.7 | ?
CC1(C)Cc2cccc(OCC(=O)Nc3ccccc3C(F)(F)F)c2O1 | 228.5 | 128.9 | 104.2 | 103.7 | 113.0 | 103.5
CN(C)c1ccc(N=Cc2nc(-c3ccccc3)oc2OC(=O)c2cccc(Br)c2)cc1 | 63.5 | 108.7 | 102.0 | 96.8 | 98.2 | 106.2
Cc1ccccc1NC(=O)N1CCNC(=O)C1CC(=O)Nc1cc(Cl)ccc1Cl (configuration not stated) | 114.3 | 109.4 | 94.1 | 118.3 | 103.1 | 159.0*[may fluoresce green]
CCn1c(O)c(N=NC(=O)CNc2cccc(C)c2)c2ccccc21 | 163.6 | 525.5*[may fluoresce violet] | 73.6 | 14.6 | 90.0 | ?
Cc1cc(C)c2sc(NC(=O)c3ccc([N+](=O)[O-])o3)nc2c1 | i | 156.2 | 94.0 | 18.1 | 193.8*[may fluoresce violet] | ?
COc1ccc(OC)c(C2C(C(=O)Nc3nc4ccccc4s3)=C(C)NC3=C2C(=O)CCC3)c1 (configuration not stated) | 177.4 | 183.0* | 78.6 | 39.2 | 100.1 | 72.3
COc1cc2c(cc1OC)CN(C(=O)Cc1c(F)cccc1Cl)CC2 | 541.2 | 110.5 | 104.0 | 102.1 | 100.9 | 108.6
